From ChEMBL document CHEMBL3632518, “Synthesis and anti-HCV determinant motif identification in pyranone carboxamide scaffold” (Bioorg Med Chem Lett, 2015)

Columns and labels:
Hepatitis C virus = experiment: Antiviral activity against HCV genotype 1b infected in human HuH7 cells after 3 days by luciferase reporter gene assay; format: functional, organism-based, Hepacivirus hominis; details: Huh-7, 72 h
Method in brief: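 Huh-7 cells carrying self-replicating subgenomic genotype 1b HCV replicon with luciferase reporter (LucNeo#2), kept in DMEM high glucose plus 10% heat-inactivated FBS and 1 mg/ml G418. Seeded at 5×10^3 cells/well without G418 with various compound concentrations (DMSO stocks, 20 mM or higher); 37°C, 3 days. Cells PBS-washed, lysed, luciferase read by luminometer. EC50 from inhibition of luciferase activity.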

[1] = Cytotoxicity against human HuH7 cells after 3 days by tetrazolium dye method; format: cell-based, Huh-7
Method in brief: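 LucNeo#2 replicon-bearing Huh-7 cells, 5×10^3 cells/well, grown without G418 with various compound concentrations at 37°C for 3 days. Viable cell number measured by water-soluble tetrazolium dye (Tetracolor One) method. CC50 taken as concentration reducing viable cell number by 50%.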

Row | EC50 (Hepatitis C virus) [µM] | SMILES | CC50 at 72 h [1] [µM]
1 | 1.3 | O=C(Nc1ccccc1)c1c(NO)cc(-c2cccs2)oc1=O | > 20
2 | 4.1 | COc1ccc(-c2cc(NO)c(C(=O)NC3CCCCC3)c(=O)o2)cc1 | 13.9
3 | 2.9 | O=C(NC1CC1)c1c(NO)cc(-c2ccc(Cl)cc2)oc1=O | 12.8
4 | 5.1 | CCOc1ccccc1NC(=O)c1c(NCCO)cc(-c2cccs2)oc1=O | 10
5 | 1.8 | O=C(Nc1cccc(C(F)(F)F)c1)c1c(NO)cc(-c2cccs2)oc1=O | 11
6 | > 20 | CCOc1ccccc1NC(=O)c1c(NCCO)cc(-c2ccc(Br)cc2)oc1=O | > 20
7 | 14.4 | O=C(Nc1ccc(Br)cc1)c1c(NCCO)cc(-c2ccc(Br)cc2)oc1=O | > 20
8 | 0.47 | Cc1cccc(NC(=O)c2c(NO)cc(-c3cccs3)oc2=O)c1 | > 20
9 | 7.1 | O=C(Nc1ccc(Cl)cc1)c1c(NCCO)cc(-c2cccc(Br)c2)oc1=O | 17
10 | > 20 | O=C(Nc1ccccc1O)c1c(NCCO)cc(-c2ccccc2)oc1=O | > 20
11 | 13 | O=C(Nc1ccc(Br)cc1)c1c(NCCO)cc(-c2cccc(Br)c2)oc1=O | > 20
12 | 0.63 | COc1cccc(NC(=O)c2c(NO)cc(-c3ccccc3)oc2=O)c1 | > 20
13 | > 100 | CONc1cc(-c2ccc(C)cc2)oc(=O)c1C(=O)NCCCO | > 100
14 | 3.8 | O=C(Nc1ccc(Cl)cc1)c1c(NO)cc(-c2cccs2)oc1=O | > 20
15 | 10 | O=C(Nc1ccc(Cl)cc1)c1c(NCCO)cc(-c2ccc(Br)cc2)oc1=O | > 20
16 | > 20 | CCOc1ccccc1NC(=O)c1c(NCCO)cc(-c2cccc(Br)c2)oc1=O | > 20
17 | > 20 | O=C(Nc1ccccc1)c1c(NCCO)cc(-c2cccc(Br)c2)oc1=O | > 20
18 | 6 | O=C(Nc1ccc(Br)cc1)c1c(NO)cc(-c2cccs2)oc1=O | > 20
19 | 5 | Cc1ccc(-c2cc(NO)c(C(=O)NC3CCCCC3)c(=O)o2)cc1 | 10.1
20 | 6 | COc1ccccc1NC(=O)c1c(NCCO)cc(-c2cccc(Br)c2)oc1=O | > 20
21 | 0.36 | CCC[C@H](NC(=O)[C@@H]1[C@H]2CCC[C@H]2CN1C(=O)[C@@H](NC(=O)[C@@H](NC(=O)c1cnccn1)C1CCCCC1)C(C)(C)C)C(=O)C(=O)NC1CC1 [TELAPREVIR] | > 20
22 | 0.59 | Cc1ccccc1NC(=O)c1c(NO)cc(-c2cccs2)oc1=O | > 20
23 | > 100 | O=C(NCCO)c1c(N2CCCCC2)cc(-c2ccc(F)cc2)oc1=O | > 100

Row | EC50 (Hepatitis C virus) [µM] | SMILES | CC50 at 72 h [1] [µM]
24 | > 20 | COc1ccccc1NC(=O)c1c(NCCO)cc(-c2ccc(Br)cc2)oc1=O | > 20
25 | 3.2 | O=C(NC1CCCCC1)c1c(NO)cc(-c2ccc(F)cc2)oc1=O | 11.4
26 | 1.7 | O=C(Nc1ccccc1O)c1c(NO)cc(-c2ccccc2)oc1=O | 14
27 | 1.2 | O=C(Nc1cccc(C(F)(F)F)c1)c1c(NO)cc(-c2ccccc2)oc1=O | 19
28 | > 20 | CCOc1ccccc1NC(=O)c1c(NCCO)cc(-c2ccccc2)oc1=O | > 20
29 | 3.5 | O=C(Nc1cc([N+](=O)[O-])ccc1O)c1c(NO)cc(-c2ccccc2)oc1=O | > 20
30 | 0.25 | Nc1ccccc1NC(=O)c1c(NO)cc(-c2cccs2)oc1=O | > 20
31 | 1.1 | CCOc1ccccc1NC(=O)c1c(NO)cc(-c2ccccc2)oc1=O | > 20
32 | 0.48 | Nc1ccccc1NC(=O)c1c(NO)cc(-c2ccccc2)oc1=O | > 20
33 | 14 | COc1ccc(NC(=O)c2c(NCCO)cc(-c3ccc(Br)cc3)oc2=O)cc1 | > 20
34 | 0.2 | COc1ccc(NC(=O)c2c(NO)cc(-c3cccs3)oc2=O)cc1 | > 20
35 | > 20 | COc1ccccc1NC(=O)c1c(NCCO)cc(-c2cccs2)oc1=O | > 20
36 | > 20 | COc1cccc(NC(=O)c2c(NCCO)cc(-c3cccs3)oc2=O)c1 | > 20
37 | 2.2 | O=C(NC1CCCCC1)c1c(NO)cc(-c2ccc(Cl)cc2)oc1=O | 8.8
38 | 0.35 | COc1ccccc1NC(=O)c1c(NO)cc(-c2ccccc2)oc1=O | > 20
39 | 2.3 | O=C(NC1CCCCC1)c1c(NO)cc(-c2ccccc2)oc1=O | 10.5
40 | 0.39 | Cc1ccc(NC(=O)c2c(NO)cc(-c3cccs3)oc2=O)cc1 | > 20
41 | 5.5 | O=C(Nc1ccc(F)cc1)c1c(NCCO)cc(-c2cccc(Br)c2)oc1=O | > 20
42 | 3.3 | O=C(NC1CC1)c1c(NO)cc(-c2ccc(F)cc2)oc1=O | > 20
43 | 0.65 | O=C(Nc1ccc(F)cc1)c1c(NO)cc(-c2cccs2)oc1=O | > 20
44 | 15 | O=C(NCCBr)c1c(NCCO)cc(-c2cccs2)oc1=O | > 20
45 | > 20 | COc1cccc(NC(=O)c2c(NCCO)cc(-c3ccc(Br)cc3)oc2=O)c1 | > 20
